According to ChEMBL document CHEMBL4477218 (J Med Chem, 2016):
Converted amounts (≈) assume the structure as drawn.

Key:
Type in all cases: functional
Staphylococcus aureus [1] = assay: Antibacterial activity against TMP/methicillin-resistant Staphylococcus aureus ATCC 43300 after 18 hrs by CLSI M100-S16 method; details: ATCC 43300, 18 h
In short: (§1)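 Broth microdilution per CLSI guideline in Isosensitest broth, final inoculum 5 x 10^5 CFU/mL, 18 h at 37 °C. Growth read at A600. MIC taken as the lowest inhibitor concentration visually inhibiting growth, confirmed colorimetrically with Presto Blue. Isosensitest broth with 10 µg/mL thymidine used to check off-target antibacterial activity. Mutant strains were selected on agar containing 6x MIC of an earlier propargyl-linked antifolate and sequenced.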

Staphylococcus aureus [2] = assay: Antibacterial activity against TMP/methicillin-resistant Staphylococcus aureus harboring DHFR H149R mutant after 18 hrs by CLSI M100-S16 method; in short: as §1
Staphylococcus aureus [3] = assay: Antibacterial activity against TMP/methicillin-resistant Staphylococcus aureus harboring DHFR H30N mutant after 18 hrs by CLSI M100-S16 method; in short: as §1
Staphylococcus aureus [4] = assay: Antibacterial activity against TMP/methicillin-resistant Staphylococcus aureus harboring DHFR H30N/F98Y double mutant after 18 hrs by CLSI M100-S16 method; in short: as §1
Staphylococcus aureus [5] = assay: Antibacterial activity against TMP/methicillin-resistant Staphylococcus aureus harboring DHFR F98Y/H149R double mutant after 18 hrs by CLSI M100-S16 method; in short: as §1
Staphylococcus aureus [6] = assay: Antibacterial activity against TMP/methicillin-resistant Staphylococcus aureus harboring DHFR F98Y mutant after 18 hrs by CLSI M100-S16 method; in short: as §1

`CCc1nc(N)nc(N)c1C#CCc1cc(-c2ccc(C(=O)O)cc2)ccc1OC` was tested. Which MIC (Staphylococcus aureus [1]) did it give?
Its MIC is 0.0195 µg/mL (≈ 0.0485 µM).

What about the MIC (Staphylococcus aureus [2]) of the same compound?
The MIC was 0.156 µg/mL (≈ 0.389 µM).

What about the MIC (Staphylococcus aureus [3]) of the same compound?
The MIC was 0.156 µg/mL (≈ 0.388 µM).

What about the MIC (Staphylococcus aureus [4]) of the same compound?
Its MIC is 6.25 µg/mL (≈ 15.5 µM).

What about the MIC (Staphylococcus aureus [5]) of the same compound?
Its MIC is over 50 µg/mL.

And the MIC (Staphylococcus aureus [6])?
Its MIC is 0.156 µg/mL (≈ 0.388 µM).

Which MIC (Staphylococcus aureus [1]) does the source give for `CCc1nc(N)nc(N)c1C#CCc1cc(OC)c(OC)c(-c2ccncc2)c1` here?
Its MIC is 0.0195 µg/mL (≈ 0.0501 µM).

And the MIC (Staphylococcus aureus [2])?
Its MIC is 0.625 µg/mL (≈ 1.6 µM).

And the MIC (Staphylococcus aureus [3])?
The MIC was 0.625 µg/mL (≈ 1.6 µM).

And the MIC (Staphylococcus aureus [4])?
The MIC was 20 µg/mL (≈ 51.4 µM).

And the MIC (Staphylococcus aureus [5])?
The MIC was 40 µg/mL (≈ 103 µM).

And the MIC (Staphylococcus aureus [6])?
Its MIC is 0.625 µg/mL (≈ 1.6 µM).

Which results are given for `CCc1nc(N)nc(N)c1C#CC(C)c1cc(OC)cc(-c2ccncc2)c1` (centres undefined)?
MIC (Staphylococcus aureus [1]): 0.0781 µg/mL (≈ 0.209 µM); MIC (Staphylococcus aureus [2]): 2.5 µg/mL (≈ 6.69 µM); MIC (Staphylococcus aureus [3]): 2.5 µg/mL (≈ 6.69 µM); MIC (Staphylococcus aureus [4]): 20 µg/mL (≈ 53.6 µM); MIC (Staphylococcus aureus [5]): 80 µg/mL (≈ 214 µM); MIC (Staphylococcus aureus [6]): 2.5 µg/mL (≈ 6.69 µM)

How did the MIC (Staphylococcus aureus [1]) turn out when `CCc1nc(N)nc(N)c1C#C[C@H](C)c1cc(-c2ccc(C(=O)O)cc2)ccc1OC` was run?
The MIC was 0.0391 µg/mL (≈ 0.0939 µM).

What about the MIC (Staphylococcus aureus [2]) of the same compound?
The MIC was 0.0781 µg/mL (≈ 0.188 µM).

What about the MIC (Staphylococcus aureus [3]) of the same compound?
The MIC was 0.156 µg/mL (≈ 0.375 µM).

What about the MIC (Staphylococcus aureus [4]) of the same compound?
Its MIC is over 40 µg/mL.

And the MIC (Staphylococcus aureus [5])?
Its MIC is over 40 µg/mL.

What about the MIC (Staphylococcus aureus [6]) of the same compound?
The MIC was 0.156 µg/mL (≈ 0.375 µM).

`CCc1nc(N)nc(N)c1C#CC(C)c1cc(-c2ccncc2)ccc1OC` (centres undefined) was tested. Which MIC (Staphylococcus aureus [1]) did it give?
Its MIC is 0.625 µg/mL (≈ 1.67 µM).

What about the MIC (Staphylococcus aureus [2]) of the same compound?
The MIC was 2.5 µg/mL (≈ 6.69 µM).

And the MIC (Staphylococcus aureus [3])?
Its MIC is 2.5 µg/mL (≈ 6.69 µM).

What about the MIC (Staphylococcus aureus [4]) of the same compound?
Its MIC is 20 µg/mL (≈ 53.6 µM).

What about the MIC (Staphylococcus aureus [5]) of the same compound?
The MIC was 40 µg/mL (≈ 107 µM).

And the MIC (Staphylococcus aureus [6])?
The MIC was 2.5 µg/mL (≈ 6.69 µM).

Which results are given for `CCc1nc(N)nc(N)c1C#C[C@@H](C)c1cc(-c2ccncc2)ccc1OC`?
MIC (Staphylococcus aureus [1]): 0.0195 µg/mL (≈ 0.0522 µM); MIC (Staphylococcus aureus [2]): 1.25 µg/mL (≈ 3.35 µM); MIC (Staphylococcus aureus [3]): 0.625 µg/mL (≈ 1.67 µM); MIC (Staphylococcus aureus [4]): 10 µg/mL (≈ 26.8 µM); MIC (Staphylococcus aureus [5]): 20 µg/mL (≈ 53.6 µM); MIC (Staphylococcus aureus [6]): 1.25 µg/mL (≈ 3.35 µM)

Which MIC (Staphylococcus aureus [1]) does the source give for `CCc1nc(N)nc(N)c1C#C[C@H](C)c1cc2c(c(-c3ccncc3)c1)OCO2` here?
The MIC was 0.0195 µg/mL (≈ 0.0503 µM).

And the MIC (Staphylococcus aureus [2])?
The MIC was 2.5 µg/mL (≈ 6.45 µM).

And the MIC (Staphylococcus aureus [3])?
The MIC was 2.5 µg/mL (≈ 6.45 µM).

And the MIC (Staphylococcus aureus [4])?
Its MIC is 20 µg/mL (≈ 51.6 µM).

What about the MIC (Staphylococcus aureus [5]) of the same compound?
The MIC was 20 µg/mL (≈ 51.6 µM).

And the MIC (Staphylococcus aureus [6])?
Its MIC is 1.25 µg/mL (≈ 3.23 µM).

Which results are given for `CCc1nc(N)nc(N)c1C#CC(C)c1cc2c(c(-c3ccncc3)c1)OCO2` (centres undefined)?
MIC (Staphylococcus aureus [1]): 0.0781 µg/mL (≈ 0.202 µM); MIC (Staphylococcus aureus [2]): 5 µg/mL (≈ 12.9 µM); MIC (Staphylococcus aureus [3]): 5 µg/mL (≈ 12.9 µM); MIC (Staphylococcus aureus [4]): 40 µg/mL (≈ 103 µM); MIC (Staphylococcus aureus [5]): 40 µg/mL (≈ 103 µM); MIC (Staphylococcus aureus [6]): 1.25 µg/mL (≈ 3.23 µM)

What does the source list for `CCc1nc(N)nc(N)c1C#CCc1cc(OC)cc(-c2ccc(C(=O)O)cc2)c1`?
MIC (Staphylococcus aureus [1]): 0.0195 µg/mL (≈ 0.0485 µM); MIC (Staphylococcus aureus [2]): 0.156 µg/mL (≈ 0.388 µM); MIC (Staphylococcus aureus [3]): 0.156 µg/mL (≈ 0.388 µM); MIC (Staphylococcus aureus [4]): 5 µg/mL (≈ 12.4 µM); MIC (Staphylococcus aureus [5]): 10 µg/mL (≈ 24.8 µM); MIC (Staphylococcus aureus [6]): 0.156 µg/mL (≈ 0.388 µM)

`CCc1nc(N)nc(N)c1C#C[C@@H](C)c1cc(OC)cc(-c2ccc(C(=O)O)cc2)c1` was tested. Which MIC (Staphylococcus aureus [1]) did it give?
Its MIC is 0.0098 µg/mL (≈ 0.0235 µM).

And the MIC (Staphylococcus aureus [2])?
The MIC was 0.0781 µg/mL (≈ 0.188 µM).

And the MIC (Staphylococcus aureus [3])?
Its MIC is 0.0781 µg/mL (≈ 0.188 µM).

What about the MIC (Staphylococcus aureus [4]) of the same compound?
Its MIC is 1.25 µg/mL (≈ 3 µM).

And the MIC (Staphylococcus aureus [5])?
Its MIC is 1.25 µg/mL (≈ 3 µM).

With `CCc1nc(N)nc(N)c1C#C[C@H](C)c1cc(OC)cc(-c2ccncc2)c1` as the compound, how does the MIC (Staphylococcus aureus [1]) read?
The MIC was 0.0391 µg/mL (≈ 0.105 µM).

And the MIC (Staphylococcus aureus [2])?
The MIC was 0.625 µg/mL (≈ 1.67 µM).

What about the MIC (Staphylococcus aureus [3]) of the same compound?
Its MIC is 0.625 µg/mL (≈ 1.67 µM).

What about the MIC (Staphylococcus aureus [4]) of the same compound?
The MIC was 40 µg/mL (≈ 107 µM).

And the MIC (Staphylococcus aureus [5])?
Its MIC is 20 µg/mL (≈ 53.6 µM).

And the MIC (Staphylococcus aureus [6])?
Its MIC is 0.625 µg/mL (≈ 1.67 µM).

`CCc1nc(N)nc(N)c1C#C[C@H](C)c1cc(OC)cc(-c2ccc(C(=O)O)cc2)c1` was tested. Which MIC (Staphylococcus aureus [1]) did it give?
The MIC was 0.0098 µg/mL (≈ 0.0235 µM).

And the MIC (Staphylococcus aureus [2])?
Its MIC is 0.0391 µg/mL (≈ 0.0939 µM).

And the MIC (Staphylococcus aureus [5])?
The MIC was 2.5 µg/mL (≈ 6 µM).

What about the MIC (Staphylococcus aureus [6]) of the same compound?
Its MIC is 0.0781 µg/mL (≈ 0.188 µM).
